From ChEMBL document CHEMBL2384906, “Biological activity, design, synthesis and structure activity relationship of some novel derivatives of curcumin containing sulfonamides” (Eur J Med Chem, 2013)
≈ marks a conversion by molar mass, not a printed value. Calls of active or inactive are those of the source. The calls are words filed in the database; no cut-off is given here.

Assays:
[1] = test system: Curvularia lunata; experiment: Antifungal activity against Curvularia lunata MTCC 581 after 48 hrs; type: functional; details: MTCC 581, 48 h
[2] = test system: Salmonella typhi; experiment: Antimicrobial activity against Salmonella typhi ATCC 23564 assessed as diameter of inhibition zone at 40 uM after 24 hrs by Kirby -Baur disc diffusion method; type: functional, Salmonella enterica subsp. enterica serovar Typhi; details: Salmonella enterica, ATCC 23564, 24 h; read-out: DIZ
[3] = test system: Staphylococcus aureus; experiment: Antimicrobial activity against Staphylococcus aureus ATCC 11632 assessed as diameter of inhibition zone at 40 uM after 24 hrs by Kirby -Baur disc diffusion method; type: functional; details: ATCC 11632, 24 h, read-out: DIZ
Summary of the method: (§1)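 Kirby-Bauer disc diffusion was used. Acetone stocks (160 µM) were serially doubled down to 80, 40 and 20 µM. 4 µL of each went onto 5 mm sterile paper discs, which were dried 30 min at 50 °C. Inoculum was 1.5 × 10⁸ CFU/mL diluted to 3 × 10² CFU/mL, and 50 µL was spread on Mueller-Hinton agar. After 24 h at 37 °C the inhibition-zone diameter was measured. Ciprofloxacin served as positive control.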

[4] = test system: Salmonella typhi; experiment: Antimicrobial activity against Salmonella typhi ATCC 23564 assessed as diameter of inhibition zone at 80 uM after 24 hrs by Kirby -Baur disc diffusion method; type: functional, Salmonella enterica subsp. enterica serovar Typhi; details: Salmonella enterica, ATCC 23564, 24 h; read-out: DIZ
[5] = test system: Pseudomonas aeruginosa; experiment: Antimicrobial activity against Pseudomonas aeruginosa ATCC 15499 assessed as diameter of inhibition zone at 40 uM after 24 hrs by Kirby -Baur disc diffusion method; type: functional; details: ATCC 15499, 24 h, read-out: DIZ; summary of the method: as §1
[6] = test system: Aspergillus niger; experiment: Antifungal activity against Aspergillus niger MTCC 1108 after 48 hrs; type: functional; details: MTCC 1108, 48 h
[7] = test system: Bacillus cereus; experiment: Antimicrobial activity against Bacillus cereus MTCC 7350 assessed as diameter of inhibition zone at 40 uM after 24 hrs by Kirby -Baur disc diffusion method; type: functional; details: MTCC 7350, 24 h, read-out: DIZ; summary of the method: as §1
[8] = test system: Salmonella typhi; experiment: Antimicrobial activity against Salmonella typhi ATCC 23564 assessed as diameter of inhibition zone at 20 uM after 24 hrs by Kirby -Baur disc diffusion method; type: functional, Salmonella enterica subsp. enterica serovar Typhi; details: Salmonella enterica, ATCC 23564, 24 h; read-out: DIZ
[9] = test system: QG-56; experiment: Cytotoxicity against human QG56 cells after 24 hrs by MTT assay; type: functional, cell-based
Summary of the method: (§2)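 The MTT assay seeded 5 × 10⁴ cells per well and grew them 24 h in RPMI 1640 with compound at 2.5–200 µM. Medium without cells was the blank and adriamycin the positive control. MTT was added for 4 h at 37 °C, formazan was solubilised, and absorbance was read at 570 nm. IC50 is the concentration that cuts viability 50% against untreated cells.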

[10] = test system: Pseudomonas aeruginosa; experiment: Antimicrobial activity against Pseudomonas aeruginosa ATCC 15499 after 24 hrs by broth micro serial dilution method; type: functional; details: ATCC 15499, 24 h
Summary of the method: (§3)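 This was broth microdilution in autoclaved Mueller-Hinton broth. 150 µL of compound per well was serially diluted […], and 50 µL of test organism was added. Plates were incubated 24 h at 37 °C and optical density was read.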

[11] = test system: Salmonella typhi; experiment: Antimicrobial activity against Salmonella typhi ATCC 23564 after 24 hrs by broth micro serial dilution method; type: functional, Salmonella enterica subsp. enterica serovar Typhi; details: Salmonella enterica, ATCC 23564, 24 h
[12] = test system: Escherichia coli; experiment: Antimicrobial activity against Escherichia coli ATCC 35218 after 24 hrs by broth micro serial dilution method; type: functional; details: ATCC 35218, 24 h; summary of the method: as §3
[13] = test system: Aspergillus flavus; experiment: Antifungal activity against Aspergillus flavus MTCC 1021 assessed as zone of inhibition at 40 uM after 48 hrs by disc diffusion method; type: functional; details: MTCC 1021, 48 h, read-out: IZ
Summary of the method: (§4)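 Spores from 4-day potato dextrose agar cultures, suspended in sterile water at 1.5 × 10⁵ CFU/mL. 0.2 mL was spread on potato dextrose agar. 5 mm filter-paper discs soaked with test compound were laid on the lawn. Incubation was 48 h at 28 °C, then the inhibition zone was measured in mm. Fluconazole was the positive control and acetone the negative control.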

[14] = test system: Escherichia coli; experiment: Antimicrobial activity against Escherichia coli ATCC 35218 assessed as diameter of inhibition zone at 80 uM after 24 hrs by Kirby -Baur disc diffusion method; type: functional; details: ATCC 35218, 24 h, read-out: DIZ; summary of the method: as §1
[15] = test system: Trichoderma viride; experiment: Antifungal activity against Trichoderma viride MTCC 1107 assessed as zone of inhibition at 80 uM after 48 hrs by disc diffusion method; type: functional; details: MTCC 1107, 48 h, read-out: IZ; summary of the method: as §4
[16] = test system: Trichoderma viride; experiment: Antifungal activity against Trichoderma viride MTCC 1107 after 48 hrs; type: functional; details: MTCC 1107, 48 h
[17] = test system: Aspergillus niger; experiment: Antifungal activity against Aspergillus niger MTCC 1108 assessed as zone of inhibition at 40 uM after 48 hrs by disc diffusion method; type: functional; details: MTCC 1108, 48 h, read-out: IZ; summary of the method: as §4
[18] = test system: Escherichia coli; experiment: Antimicrobial activity against Escherichia coli ATCC 35218 assessed as diameter of inhibition zone at 20 uM after 24 hrs by Kirby -Baur disc diffusion method; type: functional; details: ATCC 35218, 24 h, read-out: DIZ; summary of the method: as §1
[19] = test system: Pseudomonas aeruginosa; experiment: Antimicrobial activity against Pseudomonas aeruginosa ATCC 15499 assessed as diameter of inhibition zone at 80 uM after 24 hrs by Kirby -Baur disc diffusion method; type: functional; details: ATCC 15499, 24 h, read-out: DIZ; summary of the method: as §1
[20] = test system: Trichoderma viride; experiment: Antifungal activity against Trichoderma viride MTCC 1107 assessed as zone of inhibition at 40 uM after 48 hrs by disc diffusion method; type: functional; details: MTCC 1107, 48 h, read-out: IZ; summary of the method: as §4
[21] = test system: HCT-116; experiment: Cytotoxicity against human HCT116 cells after 24 hrs by MTT assay; type: functional, cell-based; summary of the method: as §2
[22] = test system: Aspergillus niger; experiment: Antifungal activity against Aspergillus niger MTCC 1108 assessed as zone of inhibition at 20 uM after 48 hrs by disc diffusion method; type: functional; details: MTCC 1108, 48 h, read-out: IZ; summary of the method: as §4
[23] = test system: Curvularia lunata; experiment: Antifungal activity against Curvularia lunata MTCC 581 assessed as zone of inhibition at 20 uM after 48 hrs by disc diffusion method; type: functional; details: MTCC 581, 48 h, read-out: IZ; summary of the method: as §4
[24] = test system: Escherichia coli; experiment: Antimicrobial activity against Escherichia coli ATCC 35218 assessed as diameter of inhibition zone at 40 uM after 24 hrs by Kirby -Baur disc diffusion method; type: functional; details: ATCC 35218, 24 h, read-out: DIZ; summary of the method: as §1
[25] = test system: Staphylococcus aureus; experiment: Antimicrobial activity against Staphylococcus aureus ATCC 11632 assessed as diameter of inhibition zone at 20 uM after 24 hrs by Kirby -Baur disc diffusion method; type: functional; details: ATCC 11632, 24 h, read-out: DIZ; summary of the method: as §1
[26] = test system: Pseudomonas aeruginosa; experiment: Antimicrobial activity against Pseudomonas aeruginosa ATCC 15499 assessed as diameter of inhibition zone at 20 uM after 24 hrs by Kirby -Baur disc diffusion method; type: functional; details: ATCC 15499, 24 h, read-out: DIZ; summary of the method: as §1
[27] = test system: Aspergillus flavus; experiment: Antifungal activity against Aspergillus flavus MTCC 1021 after 48 hrs; type: functional; details: MTCC 1021, 48 h
[28] = test system: Mus musculus; experiment: Antiinflammatory activity in mouse assessed as inhibition of carrageenan-induced increase in paw volume at 200 mg/kg administered 1 hr prior to carrageenan challenge measured after 3 hrs relative to control; type: functional
Summary of the method: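 Mice were fasted 2 h and placed in groups of five. Controls received saline i.p. Phenylbutazone was given at 100 mg/kg i.p., curcumin at 200 mg/kg i.p., and derivatives at 200 mg/kg. After 1 h, 0.1 mL of 1% carrageenan in saline was injected subplantar into the right hind paw. Paw volume was followed by plethysmometer for 3 h, and % inhibition was calculated as (Vc − Vt)/Vc × 100.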

[29] = test system: HepG2; experiment: Cytotoxicity against human HepG2 cells after 24 hrs by MTT assay; type: functional, cell-based; summary of the method: as §2
[30] = test system: Bacillus cereus; experiment: Antimicrobial activity against Bacillus cereus MTCC 7350 assessed as diameter of inhibition zone at 20 uM after 24 hrs by Kirby -Baur disc diffusion method; type: functional; summary of the method: as §1
[31] = test system: Staphylococcus aureus; experiment: Antimicrobial activity against Staphylococcus aureus ATCC 11632 after 24 hrs by broth micro serial dilution method; type: functional; details: ATCC 11632, 24 h; summary of the method: as §3
[32] = test system: Curvularia lunata; experiment: Antifungal activity against Curvularia lunata MTCC 581 assessed as zone of inhibition at 80 uM after 48 hrs by disc diffusion method; type: functional; details: MTCC 581, 48 h, read-out: IZ; summary of the method: as §4
[33] = test system: Bacillus cereus; experiment: Antimicrobial activity against Bacillus cereus MTCC 7350 assessed as diameter of inhibition zone at 80 uM after 24 hrs by Kirby -Baur disc diffusion method; type: functional; details: MTCC 7350, 24 h, read-out: DIZ; summary of the method: as §1
[34] = test system: Aspergillus flavus; experiment: Antifungal activity against Aspergillus flavus MTCC 1021 assessed as zone of inhibition at 80 uM after 48 hrs by disc diffusion method; type: functional; details: MTCC 1021, 48 h, read-out: IZ; summary of the method: as §4
[35] = test system: Curvularia lunata; experiment: Antifungal activity against Curvularia lunata MTCC 581 assessed as zone of inhibition at 40 uM after 48 hrs by disc diffusion method; type: functional; details: MTCC 581, 48 h, read-out: IZ; summary of the method: as §4
[36] = test system: HeLa; experiment: Cytotoxicity against human HeLa cells after 24 hrs by MTT assay; type: functional, cell-based; summary of the method: as §2
[37] = test system: Aspergillus niger; experiment: Antifungal activity against Aspergillus niger MTCC 1108 assessed as zone of inhibition at 80 uM after 48 hrs by disc diffusion method; type: functional; details: MTCC 1108, 48 h, read-out: IZ; summary of the method: as §4
[38] = test system: Trichoderma viride; experiment: Antifungal activity against Trichoderma viride MTCC 1107 assessed as zone of inhibition at 20 uM after 48 hrs by disc diffusion method; type: functional; details: MTCC 1107, 48 h, read-out: IZ; summary of the method: as §4
[39] = test system: Bacillus cereus; experiment: Antimicrobial activity against Bacillus cereus MTCC 7350 after 24 hrs by broth micro serial dilution method; type: functional; details: MTCC 7350, 24 h; summary of the method: as §3
[40] = test system: Aspergillus flavus; experiment: Antifungal activity against Aspergillus flavus MTCC 1021 assessed as zone of inhibition at 20 uM after 48 hrs by disc diffusion method; type: functional; summary of the method: as §4
[41] = test system: Staphylococcus aureus; experiment: Antimicrobial activity against Staphylococcus aureus ATCC 11632 assessed as diameter of inhibition zone at 80 uM after 24 hrs by Kirby -Baur disc diffusion method; type: functional; details: ATCC 11632, 24 h, read-out: DIZ; summary of the method: as §1

COc1cc(/C=C/C(O)=C/C(/C=C/c2ccc(O)c(OC)c2)=N/c2ccc(S(=O)(=O)Nc3nc(C)cc(C)n3)cc2)ccc1O
MIC [1]: 20 µM (≈ 12.6 µg/mL) | zone of inhibition at 40 µM [2]: 14 mm | zone of inhibition at 40 µM [3]: 18 mm | zone of inhibition at 80 µM [4]: 17 mm | zone of inhibition at 40 µM [5]: 16 mm | MIC [6]: 20 µM (≈ 12.6 µg/mL) | zone of inhibition at 40 µM [7]: 9 mm | zone of inhibition at 20 µM [8]: 10 mm | IC50 [9]: 50 µM | MIC [10]: 20 µM (≈ 12.6 µg/mL) | MIC [11]: 20 µM (≈ 12.6 µg/mL) | MIC [12]: 20 µM (≈ 12.6 µg/mL) | zone of inhibition at 40 µM [13]: 9 mm | zone of inhibition at 80 µM [14]: 23 mm | zone of inhibition at 80 µM [15]: 22 mm | MIC [16]: 20 µM (≈ 12.6 µg/mL) | zone of inhibition at 40 µM [17]: 14 mm | zone of inhibition at 20 µM [18]: 21 mm | zone of inhibition at 80 µM [19]: 19 mm | zone of inhibition at 40 µM [20]: 19 mm | IC50 [21]: 25 µM | zone of inhibition at 20 µM [22]: 12 mm | zone of inhibition at 20 µM [23]: 12 mm | zone of inhibition at 40 µM [24]: 21 mm | zone of inhibition at 20 µM [25]: 16 mm | zone of inhibition at 20 µM [26]: 10 mm | MIC [27]: > 80 µM | inhibition in vivo at 200 mg/kg [28]: 38.7% | IC50 [29]: 25 µM | diameter of the inhibition zone (DIZ) [30]: inactive | MIC [31]: 20 µM (≈ 12.6 µg/mL) | zone of inhibition at 80 µM [32]: 19 mm | zone of inhibition at 80 µM [33]: 12 mm | zone of inhibition at 80 µM [34]: 11 mm | zone of inhibition at 40 µM [35]: 16 mm | IC50 [36]: 25 µM | zone of inhibition at 80 µM [37]: 16 mm | zone of inhibition at 20 µM [38]: 18 mm | MIC [39]: 20 µM (≈ 12.6 µg/mL) | inhibition zone (IZ) [40]: inactive | zone of inhibition at 80 µM [41]: 22 mm
